system: Venturia inaequalis; assay: Fungicidal activity against Venturia inaequalis assessed as mycelium growth inhibition at 30 ug/mL after 72 hrs; assay type: functional; details: read-out: GI
Procedure, shortened: (§1)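 Radial mycelial growth test on potato-saccharose agar mixed with compound at a single concentration. Plates are inoculated with inverted 3-mm fungus-coated discs and incubated at 25 °C. Colony diameter (mm) is read at 72 h against medium without sample. Inhibition I = [(DC − DT)/DC] × 100%. Three replicates.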

| Compound | inhibition of growth at 30 µg/mL [%] |
| --- | --- |
| COc1ccccc1-c1cc2c(O)cc([N+](=O)[O-])cc2[nH]1 | 26 |
| Nc1cc([N+](=O)[O-])c2cc(-c3ccccc3)oc2c1 | 16 |
| COc1cc([N+](=O)[O-])cc2[nH]c(-c3ccccc3)c(C)c12 | 2 |
| COc1cc([N+](=O)[O-])cc2c1c(C)c(-c1ccccc1)n2C | 12 |
| COc1cc([N+](=O)[O-])cc2c1cc(-c1ccccc1)n2C | 21 |
| Cn1c(-c2ccccc2)cc2c(O)cc([N+](=O)[O-])cc21 | 46 |
| O=[N+]([O-])c1cc(O)c2cc(-c3ccccc3)n(Cc3ccc(Cl)cc3)c2c1 | 12 |
| Cc1c(-c2ccccc2)[nH]c2c([N+](=O)[O-])cc(O)cc12 | 41 |
| Cc1c(-c2ccccc2)[nH]c2c(O)cc([N+](=O)[O-])cc12 | 48 |
| Cc1c(-c2ccccc2)[nH]c2c([N+](=O)[O-])ccc(O)c12 | 70 |
| Cc1c(-c2ccccc2)[nH]c2c(O)ccc([N+](=O)[O-])c12 | 65 |

system: Rhizoctonia solani; assay: Fungicidal activity against Rhizoctonia solani assessed as mycelium growth inhibition at 30 ug/mL after 72 hrs; assay type: functional; details: read-out: GI; procedure, shortened: as §1

| Compound | inhibition of growth at 30 µg/mL [%] |
| --- | --- |
| COc1ccccc1-c1cc2c(O)cc([N+](=O)[O-])cc2[nH]1 | 8 |
| Nc1cc([N+](=O)[O-])c2cc(-c3ccccc3)oc2c1 | 3 |
| COc1cc([N+](=O)[O-])cc2[nH]c(-c3ccccc3)c(C)c12 | 13 |
| COc1cc([N+](=O)[O-])cc2c1c(C)c(-c1ccccc1)n2C | 4 |
| COc1cc([N+](=O)[O-])cc2c1cc(-c1ccccc1)n2C | 7 |
| Cn1c(-c2ccccc2)cc2c(O)cc([N+](=O)[O-])cc21 | 77 |
| O=[N+]([O-])c1cc(O)c2cc(-c3ccccc3)n(Cc3ccc(Cl)cc3)c2c1 | 34 |
| Cc1c(-c2ccccc2)[nH]c2c([N+](=O)[O-])cc(O)cc12 | 91 |
| Cc1c(-c2ccccc2)[nH]c2c(O)cc([N+](=O)[O-])cc12 | 89 |
| Cc1c(-c2ccccc2)[nH]c2c([N+](=O)[O-])ccc(O)c12 | 100 |
| Cc1c(-c2ccccc2)[nH]c2c(O)ccc([N+](=O)[O-])c12 | 100 |

system: Sclerotinia sclerotiorum; assay: Fungicidal activity against Sclerotinia sclerotiorum assessed as mycelium growth inhibition at 30 ug/mL after 72 hrs; assay type: functional; details: read-out: GI; procedure, shortened: as §1

| Compound | inhibition of growth at 30 µg/mL [%] |
| --- | --- |
| COc1ccccc1-c1cc2c(O)cc([N+](=O)[O-])cc2[nH]1 | 20 |
| Nc1cc([N+](=O)[O-])c2cc(-c3ccccc3)oc2c1 | 7 |
| COc1cc([N+](=O)[O-])cc2[nH]c(-c3ccccc3)c(C)c12 | 5 |
| COc1cc([N+](=O)[O-])cc2c1c(C)c(-c1ccccc1)n2C | 0 |
| COc1cc([N+](=O)[O-])cc2c1cc(-c1ccccc1)n2C | 8 |
| Cn1c(-c2ccccc2)cc2c(O)cc([N+](=O)[O-])cc21 | 23 |
| O=[N+]([O-])c1cc(O)c2cc(-c3ccccc3)n(Cc3ccc(Cl)cc3)c2c1 | 2 |
| Cc1c(-c2ccccc2)[nH]c2c([N+](=O)[O-])cc(O)cc12 | 51 |
| Cc1c(-c2ccccc2)[nH]c2c(O)cc([N+](=O)[O-])cc12 | 94 |
| Cc1c(-c2ccccc2)[nH]c2c([N+](=O)[O-])ccc(O)c12 | 51 |
| Cc1c(-c2ccccc2)[nH]c2c(O)ccc([N+](=O)[O-])c12 | 54 |

system: Bipolaris sorokiniana; assay: Fungicidal activity against Bipolaris sorokiniana assessed as mycelium growth inhibition at 30 ug/mL after 72 hrs; assay type: functional; details: read-out: GI; procedure, shortened: as §1

| Compound | inhibition of growth at 30 µg/mL [%] |
| --- | --- |
| COc1ccccc1-c1cc2c(O)cc([N+](=O)[O-])cc2[nH]1 | 20 |
| Nc1cc([N+](=O)[O-])c2cc(-c3ccccc3)oc2c1 | 3 |
| COc1cc([N+](=O)[O-])cc2[nH]c(-c3ccccc3)c(C)c12 | 7 |
| COc1cc([N+](=O)[O-])cc2c1c(C)c(-c1ccccc1)n2C | 12 |
| COc1cc([N+](=O)[O-])cc2c1cc(-c1ccccc1)n2C | 7 |
| Cn1c(-c2ccccc2)cc2c(O)cc([N+](=O)[O-])cc21 | 77 |
| O=[N+]([O-])c1cc(O)c2cc(-c3ccccc3)n(Cc3ccc(Cl)cc3)c2c1 | 11 |
| Cc1c(-c2ccccc2)[nH]c2c([N+](=O)[O-])cc(O)cc12 | 83 |
| Cc1c(-c2ccccc2)[nH]c2c(O)cc([N+](=O)[O-])cc12 | 95 |
| Cc1c(-c2ccccc2)[nH]c2c([N+](=O)[O-])ccc(O)c12 | 83 |
| Cc1c(-c2ccccc2)[nH]c2c(O)ccc([N+](=O)[O-])c12 | 87 |

system: Fusarium oxysporum; assay: Fungicidal activity against Fusarium oxysporum assessed as mycelium growth inhibition at 30 ug/mL after 72 hrs; assay type: functional; details: read-out: GI; procedure, shortened: as §1

| Compound | inhibition of growth at 30 µg/mL [%] |
| --- | --- |
| COc1ccccc1-c1cc2c(O)cc([N+](=O)[O-])cc2[nH]1 | 15 |
| Nc1cc([N+](=O)[O-])c2cc(-c3ccccc3)oc2c1 | 9 |
| COc1cc([N+](=O)[O-])cc2[nH]c(-c3ccccc3)c(C)c12 | 11 |
| COc1cc([N+](=O)[O-])cc2c1c(C)c(-c1ccccc1)n2C | 8 |
| COc1cc([N+](=O)[O-])cc2c1cc(-c1ccccc1)n2C | 7 |
| Cn1c(-c2ccccc2)cc2c(O)cc([N+](=O)[O-])cc21 | 56 |
| O=[N+]([O-])c1cc(O)c2cc(-c3ccccc3)n(Cc3ccc(Cl)cc3)c2c1 | 27 |
| Cc1c(-c2ccccc2)[nH]c2c([N+](=O)[O-])cc(O)cc12 | 34 |
| Cc1c(-c2ccccc2)[nH]c2c(O)cc([N+](=O)[O-])cc12 | 63 |
| Cc1c(-c2ccccc2)[nH]c2c([N+](=O)[O-])ccc(O)c12 | 73 |
| Cc1c(-c2ccccc2)[nH]c2c(O)ccc([N+](=O)[O-])c12 | 91 |

system: Fusarium verticillioides; assay: Fungicidal activity against Fusarium moniliforme assessed as mycelium growth inhibition at 30 ug/mL after 72 hrs; assay type: functional; details: read-out: GI; procedure, shortened: as §1

| Compound | inhibition of growth at 30 µg/mL [%] |
| --- | --- |
| COc1ccccc1-c1cc2c(O)cc([N+](=O)[O-])cc2[nH]1 | 36 |
| Nc1cc([N+](=O)[O-])c2cc(-c3ccccc3)oc2c1 | 5 |
| COc1cc([N+](=O)[O-])cc2[nH]c(-c3ccccc3)c(C)c12 | 7 |
| COc1cc([N+](=O)[O-])cc2c1c(C)c(-c1ccccc1)n2C | 8 |
| COc1cc([N+](=O)[O-])cc2c1cc(-c1ccccc1)n2C | 23 |
| Cn1c(-c2ccccc2)cc2c(O)cc([N+](=O)[O-])cc21 | 51 |
| O=[N+]([O-])c1cc(O)c2cc(-c3ccccc3)n(Cc3ccc(Cl)cc3)c2c1 | 18 |
| Cc1c(-c2ccccc2)[nH]c2c([N+](=O)[O-])cc(O)cc12 | 54 |
| Cc1c(-c2ccccc2)[nH]c2c(O)cc([N+](=O)[O-])cc12 | 71 |
| Cc1c(-c2ccccc2)[nH]c2c([N+](=O)[O-])ccc(O)c12 | 84 |
| Cc1c(-c2ccccc2)[nH]c2c(O)ccc([N+](=O)[O-])c12 | 88 |

— ChEMBL document CHEMBL1817569, “Synthesis, antifungal activity and QSAR study of 2-arylhydroxynitroindoles” (Eur J Med Chem, 2011)
